The values that follow come from ChEMBL document CHEMBL1152911, “Synthesis and biological activities of a pH-dependently activated water-soluble prodrug of a novel hexacyclic camptothecin analog” (Bioorg Med Chem Lett, 2009).

The source made the active and inactive calls. No cut-off for these calls is given here. Bounds are passed on as bounds.

The nature of data set [1]: Stability of compound in pH 2 phosphate buffer at room temperature assessed as prodrug remaining after conversion into active drug CH0793076 after 3 hrs. It counts as physicochemical. To be noted: pH 2, 3 h.
The nature of data set [2]: Stability of compound in pH 5 phosphate buffer at room temperature assessed as prodrug remaining after conversion into active drug CH0793076 after 3 hrs. It counts as physicochemical. The following applies: pH 5, 3 h.
Data set [3] can be described thus: Stability of compound in pH 7.4 phosphate buffer at room temperature assessed as prodrug remaining after conversion into active drug CH0793076 after 3 hrs. The data set is classed as physicochemical. The following applies: pH 7.4, 3 h.
Data set [4] has as its system HCT-116. Briefly: Antitumor activity against human BCRP-negative HCT116 cells xenografted in mouse at MTD of 100 mg/kg, iv administered as bolus once per week for 3 weeks. The data set is classed as functional, organism-based. On the set-up: dose 100 mg/kg.
Data set [5] relates to Plasma. Briefly: Stability in monkey plasma assessed as time required for conversion into active drug CH0793076. The data set is classed as ADME, cell-free, Macaca mulatta. The following applies: rhesus monkey.
Data set [6] concerns NCI-H460. Briefly: Antitumor activity against human BCRP-positive NCI-H460 cells xenografted in mouse at MTD of 47 mg/kg, iv administered as bolus once per week for 3 weeks. It counts as functional, organism-based. On the set-up: dose 47 mg/kg. (In general: In xenograft studies the graft and the host belong to different species.)
For data set [7], the system named is Plasma. Briefly: Stability in rat plasma assessed as time required for conversion into active drug CH0793076. It counts as ADME, cell-free. Put shortly: (§1)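 ¹⁴C-labelled prodrug was incubated in plasma of the stated species. Formation of ¹⁴C-labelled active drug was followed over an incubation time course of 0–3 min.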
Data set [8] in a line: Toxicity in mouse administered as bolus iv injection once per week for 3 weeks. It counts as organism-based. The following applies: in vivo.
For data set [9], the system named is HCT-116. Briefly: Antitumor activity against human BCRP-negative HCT116 cells xenografted in mouse at MTD of 47 mg/kg, iv administered as bolus once per week for 3 weeks. It counts as functional, organism-based. On the set-up: dose 47 mg/kg.
For data set [10], the system named is Plasma. Briefly: Stability in mouse plasma assessed as time required for conversion into active drug CH0793076. The data set is classed as ADME, cell-free.
The test system of data set [11] is Plasma. Briefly: Stability in dog plasma assessed as time required for conversion into active drug CH0793076. The data set is classed as ADME, cell-free, Canis lupus familiaris. In a few lines: as §1
Data set [12] is described as follows: Solubility in water. It counts as physicochemical.
In data set [13] the test system is NCI-H460. Briefly: Antitumor activity against human BCRP-positive NCI-H460 cells xenografted in mouse at MTD of 100 mg/kg, iv administered as bolus once per week for 3 weeks. The data set is classed as functional, organism-based. On the set-up: dose 100 mg/kg.

`CCCCCN1C=Nc2cccc3nc4c(c1c23)Cn1c-4cc2c(c1=O)COC(=O)[C@@]2(CC)OC(=O)CNC(=O)CNC.Cl`: the Stability in data set [1] is reported as 100%; in data set [2], 100%; in data set [3], 73%.
On to `CCCCCN1C=Nc2cccc3nc4c(c1c23)Cn1c-4cc2c(c1=O)COC(=O)[C@@]2(CC)OC(=O)CN(C)C(=O)CNC.Cl`, for which the Stability came out at 95% in data set [1], 83% in [2] and 0% in [3].
As to `CCCCCN1C=Nc2cccc3nc4c(c1c23)Cn1c-4cc2c(c1=O)COC(=O)[C@@]2(CC)OC(=O)CN(C)C(=O)C(C)(C)N.Cl`, the figures for the Stability in data set [1], in data set [2] and in data set [3] were 78%, 0% and 0%, respectively.
In general, solubility refers to the concentration that dissolves in the medium under given conditions. As to `CCCCCN1C=Nc2cccc3nc4c(c1c23)Cn1c-4cc2c(c1=O)COC(=O)[C@@]2(CC)OC(=O)CN(C)C(=O)CN.Cl`, the Stability in data set [1] was 100%; in data set [2], 83%; in the data set on Plasma [5], less than 1 min; with Plasma [7], less than 1 min; with Plasma [10] it was less than 1 min; in the data set on Plasma [11], less than 1 min. In addition, the Stability in data set [3] was 0%. Further, the outcome with HCT-116 [4], with NCI-H460 [6], with HCT-116 [9] and in the data set on NCI-H460 [13] was Active. The MTD at 504 h in [8] was found to be 47 mg/kg. The same compound displayed a solubility in data set [12] of more than 10000 µg/mL.
For `CCCCCN1C=Nc2cccc3nc4c(c1c23)Cn1c-4cc2c(c1=O)COC(=O)[C@@]2(CC)OC(=O)[C@H](C)N(C)C(=O)CN.Cl`, the Stability in [1] was found to be 99%; in [2], 47%; in [3], 0%.
Take `CCCCCN1C=Nc2cccc3nc4c(c1c23)Cn1c-4cc2c(c1=O)COC(=O)[C@@]2(CC)OC(=O)OCCS(=O)(=O)C[C@H](N)C(=O)OCC.Cl`: the figures for the Stability in [1], in data set [2] and in data set [3] were 100%, 68% and 43%, respectively.
On the same counts, the results for `CCCCCN1C=Nc2cccc3nc4c(c1c23)Cn1c-4cc2c(c1=O)COC(=O)[C@@]2(CC)OC(=O)OCCS(=O)(=O)CCN.Cl` are 100%, 96% and 4%.
`CCCCCN1C=Nc2cccc3nc4c(c1c23)Cn1c-4cc2c(c1=O)COC(=O)[C@@]2(CC)OC(=O)CNC(=O)CN.Cl`: the Stability in data set [2] is on record as 100%; in data set [3], 47%.
